Laboratory results from the RNAGym collection of RNA variant scans (doi:10.1126/science.aae0568).
This sample holds only a part of the variants without activity.

B1: tRNA (parent)
chain: GUUCCGUUGGCGUAAUGGUAACGCGUCUCCCUCCUAAGGAGAAGACUGCGGGUUCGAGUCCCGUACGGAACG

Variants of: B1
Experiment: yeast fitness relative to wild type (ratio to wild type); higher = fitter; tRNA-Arg(CCU), competitive growth, 37 C, YPD
In short: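 Genotype frequency changes were the basis for Darwinian fitness relative to wild type. The frequencies came from 100-nucleotide paired-end sequencing of gene amplicons from the start population and each end population of pooled yeast strains with tRNA-Arg(CCU) gene variants at the native locus. Competition ran in YPD at 37°C for 24 hours in six replicates, genotypes needed ≥ 100 starting reads, and estimates < 0.5 were set to 0.5.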

| Variant | yeast fitness |
| --- | --- |
| G18A A36C U64A | 0.575 |
| G18A C29U G52C | ≤ 0.5 |
| G18A C24U G68C | 0.538 |
| G17U C27G C30U C60A | ≤ 0.5 |
| G18A C22A C46G U53A C61G A70C | 0.583 |
| G18A A20U A36U A65U | ≤ 0.5 |
| G18A A45C C49U C62G C66U | ≤ 0.5 |
| G18A A37U G68C | 0.579 |
| G18A C22A A37C G48A | ≤ 0.5 |
| G17C G18C C22A C61U | ≤ 0.5 |
| G17C G18C G39A A57C | ≤ 0.5 |
| G18A A21C A37C C66A | 0.695 |
| G17C U28G U54A C62U A70C | ≤ 0.5 |
| G18A C27U C34G G48C C49U | ≤ 0.5 |
| G17C G23C C33G G50A G68A | ≤ 0.5 |
| G17C G38C G52C | ≤ 0.5 |
| G18A C29U A37G | ≤ 0.5 |
| G18A C29U C31A A65G | ≤ 0.5 |
| G18A A20U U59G | ≤ 0.5 |
| G17C G52C C61A C66G | 0.637 |
| G18A A21C G23U U32A A42U G48C | ≤ 0.5 |
| G17C G41C | 0.664 |
| G17C U32A C66U A70G | ≤ 0.5 |
| G17C G48U | ≤ 0.5 |

| Variant | yeast fitness |
| --- | --- |
| G17U G38A G68A | ≤ 0.5 |
| G17C U28A C30A C31A C60G A65G | ≤ 0.5 |
| G18A C24U G48C U53G | 0.583 |
| G17C G18C C22A G41C A42U U64C | ≤ 0.5 |
| G18A A65U | 0.729 |
| G17C U28G G48A | 0.558 |
| G17C U19A A36C A37U A65C | 0.592 |
| G18A A65U A69U | 0.718 |
| G18A C24U C29U C31U G39C | ≤ 0.5 |
| G17C U59G | 0.674 |
| G17U C55U A70G | ≤ 0.5 |
| G17C U19C U59A | ≤ 0.5 |
| G18A A20G A69C | ≤ 0.5 |
| G18A A21C G58C C60U | ≤ 0.5 |
| G17U U28A C29G C33U C34G A42U | ≤ 0.5 |
| G17C G67A | 0.67 |
| G17U A40C | 0.823 |
| G17C G25C C61U | ≤ 0.5 |
| G18A A21U G48A | 0.571 |
| G18A A20U C27G U47A | ≤ 0.5 |
| G17C G52C | ≤ 0.5 |
| G18A C22A C61A A65G | ≤ 0.5 |
| G18A C24U G58A | ≤ 0.5 |
| G18A A36G A42U A70C | 0.784 |

| Variant | yeast fitness |
| --- | --- |
| G17C U19A C49G C66U | ≤ 0.5 |
| G18A C29G C49G G63C | ≤ 0.5 |
| G17C G63A | 0.674 |
| G17C G44C C66U | ≤ 0.5 |
| G17C U28G C30U C61A A69U | ≤ 0.5 |
| G18A A21C A43C G48A G52A G63A | ≤ 0.5 |
| G17C U32C | 0.644 |
| G17C U28G U54A | ≤ 0.5 |
| G18A C29G A37G G44C | 0.598 |
| G18A A57C | 0.626 |
| G18A A57U | 0.588 |
| G18A A57G | 0.854 |
| G18A C27U U28C C31A C55G | ≤ 0.5 |
| G18A C27A G48A | 0.612 |
| G17U G67C | 0.798 |
| G18A A40G A65G | ≤ 0.5 |
| G17C U19C A65G | 0.573 |
| G17U C24A C31U | ≤ 0.5 |
| G17C U19A C24G U26A C34U A69U | ≤ 0.5 |
| G17U C46G U54G | ≤ 0.5 |
| G17C G25C C29G A36U G39A | ≤ 0.5 |
| G17C U26G G39C A40U C61U | ≤ 0.5 |
| G18A A21U U32A | 0.593 |
| G17C U32G C33U G56A G58A | ≤ 0.5 |

| Variant | yeast fitness |
| --- | --- |
| G18A C29G A37G | 0.598 |
| G17C G56C G58C | ≤ 0.5 |
| G18A A42G G48C | ≤ 0.5 |
| G17C G39C C66U A70U | ≤ 0.5 |
| G18A A20U C29G A37U C55A C66U | ≤ 0.5 |
| G17C U26C | 0.698 |
| G18A A69U | 0.896 |
| G17C G39C A45U G58C | ≤ 0.5 |
| G18A A37G G52C C61A | ≤ 0.5 |
| G17U G25A G50A G63C | ≤ 0.5 |
| G17U A21C G25C | 0.541 |
| G18A A20C C34U A36U G39C A70U | ≤ 0.5 |
| G18A C29U A45G A70G | ≤ 0.5 |
| G17C G39A | 0.665 |
| G17C G23C U47G | ≤ 0.5 |
| G17C G48A A65C | 0.654 |
| G17U A37G A42U G48C C49U | ≤ 0.5 |
| G17C G18C G51A | ≤ 0.5 |
| G17U A45U C55U A70C | ≤ 0.5 |
| G17C U19C G68U | 0.569 |
| G18A A37C A42C C55U | ≤ 0.5 |
| G17C U47A | 0.695 |
| G18A C24G G39C | ≤ 0.5 |
| G18A A57G A69U | ≤ 0.5 |

| Variant | yeast fitness |
| --- | --- |
| G18A A21U | 0.528 |
| G17C U19C | 0.785 |
| G18A C30A C34G | ≤ 0.5 |
| G17C G38A | 0.599 |
| G17C U26A A69C | ≤ 0.5 |
| G17U A69C A70G | 0.643 |
| G17C U32G C34A A40U A43C | ≤ 0.5 |
| G18A A37U C61U U64A | ≤ 0.5 |
| G17C G48C A65G | 0.562 |
| G18A C27U U28C C31A C55G C61A | 0.572 |
| G18A A57U A70C | 0.536 |
| G17C G63A C66U | ≤ 0.5 |
| G17C U53G | ≤ 0.5 |
| G17C G23C A43U C49A | 0.613 |
| G17C G25A C49A | ≤ 0.5 |
| G18A C29U C31A C55U G68C | ≤ 0.5 |
| G18A A20U C22U U28A C33U G44C C60A | ≤ 0.5 |
| G18A A21G C66U | ≤ 0.5 |
| G17C G44A G48A | 0.529 |
| G18A A43C | 0.637 |
| G18A A43G | 0.904 |
| G18A C22G C24G G50A A69C | ≤ 0.5 |
| G18A A20U C60A | ≤ 0.5 |
| G18A C29U U35C G52C | ≤ 0.5 |

| Variant | yeast fitness |
| --- | --- |
| G17C G48A C55U | ≤ 0.5 |
| G18A C24A C31A G68U | ≤ 0.5 |
| G17C G68C | 0.614 |
| G18A C24G C49A | ≤ 0.5 |
| G18A C22G | 0.856 |
| G18A C22A | 0.805 |
| G17C U35C A37G G51C | ≤ 0.5 |
| G17C U19C C27U A65C | 0.641 |
| G18A A20U C27G | 0.526 |
| G18A C24U C30U C34U U54A | 0.531 |
| G18A C22A C61A A65G A70U | 0.585 |
| G18A A20G U54A A70G | ≤ 0.5 |
| G17C U64A | 0.662 |
| G17C U64C | 0.845 |
| G17C G52A G56A A65U A70G | ≤ 0.5 |
| G17C G44C | 0.58 |
| G17U A21G C46U | 0.588 |
| G18A A42U | 0.683 |
| G18A A42C | 0.635 |
| G17C G39C A45G U54A | ≤ 0.5 |
| G18A C24G C30U | ≤ 0.5 |
| G18A C29A | 0.539 |
| G17U A37U A57C | ≤ 0.5 |
| G18A C29A C33U C60G | ≤ 0.5 |

| Variant | yeast fitness |
| --- | --- |
| G18A A20U C29G A37U G48A | ≤ 0.5 |
| G17C G18C C22A U28C C60A C66U | 0.677 |
| G18A C27U | 0.712 |
| G18A C27G | ≤ 0.5 |
| G18A C24G C27U C62U A70C | ≤ 0.5 |
| G18A C24G | 0.666 |
| G18A C24U | 0.646 |
| G17C U26C U28C C29G A42C G51A | ≤ 0.5 |
| G18A | 0.76 |
| G18A C29G A37G C60A C62G | 0.728 |
| G18A A45U C55A | ≤ 0.5 |
| G18A A37C | 0.727 |
| G18A A37U | 0.6 |
| G17C G23C C31G G50C C60A G63A | ≤ 0.5 |
| G17C G51A U59A C66A | ≤ 0.5 |
| G18A A20U A69U | 0.686 |
| G17C G23C A43U C49A C66U | 0.634 |
| G18A C27G C49G C62G C66U A69C | ≤ 0.5 |
| G18A A21U G68A | ≤ 0.5 |
| G17C G56C G68A | ≤ 0.5 |
| G17C G25C A37G | ≤ 0.5 |
| G17C U26C C46U U64A | ≤ 0.5 |
| G17C U28A | 0.554 |
